Data set [1] concerns Mus musculus. Put plainly: Antitumor activity measured as Body weight change (BWC) between day 1 and 5 at 0.033 […] dose against sc inoculated P388 leukemia in CDF1 mice. Format: functional. Put shortly: (§1)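 Male CDF1 mice (18-22 g; 6 per dose, 24 controls) received 10^6 viable P388 cells sc on day 0. Drugs in 0.3% hydroxypropylcellulose/saline were given ip or orally, daily for 4 days from 24 h and again on day 10. Survival was followed to day 40. T/C = MST ratio ×100. BWC covers day 1 to day 5. Toxicity was judged by NCI norms.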

In data set [2] the test system is Mus musculus. Briefly: Antitumor activity measured as Body weight change (BWC) between day 1 and 5 at 0.050 […] dose against ip inoculated P388 leukemia in CDF1 mice. Format: functional. Put shortly: (§2)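 Groups of six male CDF1 mice (18-22 g) were inoculated ip on day 0 with 1×10^6 viable P388 ascites cells from DBA/2 passage, suspended in chilled 0.9% saline. Drugs were suspended in 0.3% hydroxypropylcellulose in saline and given ip daily for 4 days starting at 24 h. Survival was followed to day 40. T/C = treated/control MST ×100, with 24 controls. BWC = mean weight change from day 1 to day 5.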

Data set [3] has as its system Mus musculus. Briefly: Antitumor activity measured as Body weight change (BWC) between day 1 and 5 at 0.050 […] dose against sc inoculated P388 leukemia in CDF1 mice. It is filed as functional. The method, boiled down: as §1
The subject of data set [4] is Mus musculus. Briefly: Antitumor activity measured as Body weight change (BWC) between day 1 and 5 at 0.066 […] dose against ip inoculated P388 leukemia in CDF1 mice. It is filed as functional. Put shortly:
as §2

Data set [5] deals with Mus musculus. Briefly: Antitumor activity measured as Body weight change (BWC) between day 1 and 5 at 0.066 […] dose against po inoculated P388 leukemia in CDF1 mice. It is filed as functional. The method, boiled down:
as §1

Data set [6] concerns Mus musculus. Put plainly: Antitumor activity measured as Body weight change (BWC) between day 1 and 5 at 0.066 […] dose against sc inoculated P388 leukemia in CDF1 mice. It is filed as functional. The method, boiled down:
as §1

Data set [7] has as its system Mus musculus. Put plainly: Antitumor activity measured as Body weight change (BWC) between day 1 and 5 at 0.033 […] dose against ip inoculated P388 leukemia in CDF1 mice. Format: functional. Put shortly:
as §2

The subject of data set [8] is Mus musculus. Put plainly: Antitumor activity measured as T/C at 0.033 […] dose against ip inoculated P388 leukemia in CDF1 mice. Format: functional. Put shortly: as §2
In data set [9] the test system is Mus musculus. Briefly: Antitumor activity measured as T/C at 0.050 […] dose against ip inoculated P388 leukemia in CDF1 mice. It is filed as functional. The method, boiled down: as §2
Data set [10] has as its system Mus musculus. Briefly: Antitumor activity measured as T/C at 0.066 […] dose against ip inoculated P388 leukemia in CDF1 mice. Format: functional. The method, boiled down:
as §2

The subject of data set [11] is Mus musculus. Briefly: Antitumor activity measured as T/C at 0.066 […] dose against ip inoculated P388 leukemia in CDF1 mice; Toxic. It is filed as toxicity, organism-based. As to conditions: in vivo. Put shortly: as §1
For data set [12], the system named is Mus musculus. Briefly: Antitumor activity measured as T/C at 0.066 […] dose against po inoculated P388 leukemia in CDF1 mice. Format: functional. The method, boiled down:
as §1

For data set [13], the system named is Mus musculus. Put plainly: Antitumor activity measured as T/C at 0.11 […] dose against po inoculated P388 leukemia in CDF1 mice; Toxic. It is filed as toxicity, organism-based. As to conditions: in vivo. Put shortly:
as §1

The subject of data set [14] is Mus musculus. Put plainly: Antitumor activity measured as T/C at 0.16 […] dose against po inoculated P388 leukemia in CDF1 mice; Toxic. To be noted: in vivo. Format: toxicity, organism-based. Put shortly:
as §1

The test system of data set [15] is Mus musculus. Briefly: Antitumor a dose 0.066 […] against po inoculated P388 leukemia in CDF1 mice. It is filed as functional. The method, boiled down: as §1
Data set [16] deals with Mus musculus. Put plainly: Antitumor a dose 0.11 […] against po inoculated P388 leukemia in CDF1 mice; Toxic. Format: toxicity, organism-based. As to conditions: in vivo. Put shortly: as §1
Data set [17] concerns Mus musculus. Briefly: Antitumor a dose 0.16 […] against po inoculated P388 leukemia in CDF1 mice; Toxic. Format: toxicity, organism-based. To be noted: in vivo. The method, boiled down:
as §1

Data set [18] has as its system Mus musculus. Briefly: Antitumor a dose 0.033 nmol/Kg against ip inoculated P388 leukemia in CDF1 mice. Format: functional. Put shortly:
as §2

Data set [19] relates to Mus musculus. Put plainly: Antitumor a dose 0.033 nmol/kg against ip inoculated P388 leukemia in CDF1 mice. It is filed as functional. Put shortly:
as §2

The subject of data set [20] is Mus musculus. Briefly: Antitumor a dose 0.050 […] against ip inoculated P388 leukemia in CDF1 mice. It is filed as functional. The method, boiled down: as §2
The subject of data set [21] is Mus musculus. Put plainly: Antitumor a dose 0.066 […] against ip inoculated P388 leukemia in CDF1 mice. Format: functional. Put shortly:
as §2

Data set [22] concerns Mus musculus. Put plainly: Antitumor a dose 0.066 […] against ip inoculated P388 leukemia in CDF1 mice; Toxic. Format: toxicity, organism-based. As to conditions: in vivo. Put shortly: as §1
Data set [23] has as its system Mus musculus. Briefly: Antitumor activity measured as Body weight change (BWC) between day 1 and 5 at 0.035 […] dose against ip inoculated P388 leukemia in CDF1 mice. It is filed as functional. The method, boiled down: as §2
Data set [24] relates to Mus musculus. Briefly: Antitumor activity measured as Body weight change (BWC) between day 1 and 5 at 0.035 […] dose against sc inoculated P388 leukemia in CDF1 mice. It is filed as functional. Put shortly: as §1
Data set [25] relates to Mus musculus. Briefly: Antitumor activity measured as Body weight change (BWC) between day 1 and 5 at 0.052 […] dose against ip inoculated P388 leukemia in CDF1 mice. Format: functional. Put shortly: as §2
Data set [26] has as its system Mus musculus. Briefly: Antitumor activity measured as Body weight change (BWC) between day 1 and 5 at 0.052 […] dose against sc inoculated P388 leukemia in CDF1 mice. It is filed as functional. Put shortly:
as §1

For data set [27], the system named is Mus musculus. Put plainly: Antitumor activity measured as Body weight change (BWC) between day 1 and 5 at 0.069 […] dose against ip inoculated P388 leukemia in CDF1 mice. It is filed as functional. The method, boiled down:
as §2

For data set [28], the system named is Mus musculus. Briefly: Antitumor activity measured as Body weight change (BWC) between day 1 and 5 at 0.069 […] dose against sc inoculated P388 leukemia in CDF1 mice. It is filed as functional. The method, boiled down:
as §1

Data set [29] has as its system Mus musculus. Briefly: Antitumor activity measured as Body weight change (BWC) between day 1 and 5 at 0.11 […] dose against po inoculated P388 leukemia in CDF1 mice. Format: functional. Put shortly:
as §1

Data set [30] concerns Mus musculus. Put plainly: Antitumor activity measured as Body weight change (BWC) between day 1 and 5 at 0.17 […] dose against po inoculated P388 leukemia in CDF1 mice. It is filed as functional. The method, boiled down: as §1
Data set [31] concerns Mus musculus. Briefly: Antitumor activity measured as T/C at 0.035 […] dose against ip inoculated P388 leukemia in CDF1 mice. It is filed as functional. The method, boiled down: as §2
Data set [32] deals with Mus musculus. Briefly: Antitumor activity measured as T/C at 0.052 […] dose against ip inoculated P388 leukemia in CDF1 mice. Format: functional. The method, boiled down:
as §2

Data set [33] deals with Mus musculus. Put plainly: Antitumor activity measured as T/C at 0.069 […] dose against ip inoculated P388 leukemia in CDF1 mice. It is filed as functional. The method, boiled down:
as §2

The subject of data set [34] is Mus musculus. Briefly: Antitumor activity measured as T/C at 0.11 […] dose against po inoculated P388 leukemia in CDF1 mice. It is filed as functional. Put shortly:
as §1

Data set [35] has as its system Mus musculus. Briefly: Antitumor activity measured as T/C at 0.17 […] dose against po inoculated P388 leukemia in CDF1 mice. Format: functional. The method, boiled down: as §1
Data set [36] deals with Mus musculus. Put plainly: Antitumor activity measured as T/C at 0.23 […] dose against po inoculated P388 leukemia in CDF1 mice; Toxic. Format: functional, organism-based. The method, boiled down: as §1
Data set [37] relates to Mus musculus. Briefly: Antitumor a dose 0.069 […] against ip inoculated P388 leukemia in CDF1 mice. It is filed as functional. Put shortly: as §2
For data set [38], the system named is Mus musculus. Briefly: Antitumor a dose 0.11 […] against po inoculated P388 leukemia in CDF1 mice. Format: functional. Put shortly:
as §1

The test system of data set [39] is Mus musculus. Put plainly: Antitumor a dose 0.17 […] against po inoculated P388 leukemia in CDF1 mice. It is filed as functional. The method, boiled down: as §1
The test system of data set [40] is Mus musculus. Briefly: Antitumor a dose 0.23 […] against po inoculated P388 leukemia in CDF1 mice; Toxic. It is filed as toxicity, organism-based. As to conditions: in vivo. The method, boiled down: as §1
In data set [41] the test system is Mus musculus. Briefly: Antitumor a dose 0.035 nmol/Kg against ip inoculated P388 leukemia in CDF1 mice. It is filed as functional. The method, boiled down: as §2
Data set [42] relates to Mus musculus. Briefly: Antitumor a dose 0.035 nmol/kg against ip inoculated P388 leukemia in CDF1 mice. Format: functional. The method, boiled down:
as §2

Data set [43] relates to Mus musculus. Put plainly: Antitumor a dose 0.052 […] against ip inoculated P388 leukemia in CDF1 mice. Format: functional. Put shortly: as §2

Values joined by “and” are separate entries in the source; they are usually repeats but may differ in a detail not shown here. Equal entries are not always repeated.

Among the data in ChEMBL document CHEMBL1122275, “1,3-dipalmitoylglycerol ester of chlorambucil as a lymphotropic, orally administrable antineoplastic agent” (J Med Chem, 1983) are BWC, T/C and MST values, retold here.

Take `O=C(O)CCCc1ccc(N(CCCl)CCCl)cc1` [CHLORAMBUCIL]: the BWC in the data set with Mus musculus [1] is reported as -2.55 g; in the data set on Mus musculus [2], -2.9 g; in the data set on Mus musculus [3] it was -2.95 g; in the data set with Mus musculus [4], -3.4 g; with Mus musculus [5], -4.15 g; with Mus musculus [6], -3.95 g. The BWC in the data set with Mus musculus [7] is reported as -2.2 g. The T/C in the data set with Mus musculus [8] is 169% and 134%; with Mus musculus [9], 195% and 148%; with Mus musculus [10], 230%; in the data set with Mus musculus [11], “Toxic”; in the data set on Mus musculus [12] it was 155%; with Mus musculus [13], “Toxic”. In addition, in the data set with Mus musculus [14], the T/C entry is listed as “Toxic”. Further, the MST in the data set on Mus musculus [15] is 22.5 days; in the data set on Mus musculus [16], “Toxic”; with Mus musculus [17], “Toxic”; with Mus musculus [18], 19.5 days; in the data set with Mus musculus [19], 16.9 days; with Mus musculus [20] it was 19.5 days and 21.5 days. Besides, the MST was 23 days with Mus musculus [21] and “Toxic” with Mus musculus [22].

With `CCCCCCCCCCCCCCCC(=O)OCC(COC(=O)CCCCCCCCCCCCCCC)OC(=O)CCCc1ccc(N(CCCl)CCCl)cc1`, the BWC in the data set on Mus musculus [23] was -1.6 g; in the data set on Mus musculus [24] it was -2.35 g; with Mus musculus [25], -2 g; in the data set with Mus musculus [26] it was -2.55 g; in the data set with Mus musculus [27], -2.6 g; in the data set on Mus musculus [28] it was -3.95 g. Moreover, the BWC is recorded as -3.5 g with Mus musculus [29] and -3.9 g in the data set on Mus musculus [30]. For the same compound, the T/C with Mus musculus [31] was 170% and 141%; in the data set with Mus musculus [32], 220% and 148%; in the data set with Mus musculus [33], 265% and 162%; in the data set on Mus musculus [34], 168%; in the data set with Mus musculus [35], 234%; with Mus musculus [36] it was “Toxic”. Also, the MST was 26.5 days and 23.5 days with Mus musculus [37]; 24.5 days in the data set with Mus musculus [38]; 34 days in the data set on Mus musculus [39]; “Toxic” with Mus musculus [40]; 20.5 days in the data set on Mus musculus [41]; 17 days in the data set with Mus musculus [42]. In addition, the MST with Mus musculus [43] is 22 days and 21.5 days.

What is called T/C is the result in the treated group divided by that in the control group, in per cent.
